Calls of active or inactive are those of the source. The rule behind the calls is not given here.
How the values were obtained:
RAW264.7 [1] = assay: Antiinflammatory activity in lipopolysaccharide-induced mouse RAW264.7 cells assessed as inhibition of nitric oxide production after 20 to 24 hrs by Griess method; format: functional, cell-based
Summary of the method: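 RAW264.7 cells seeded at 1 × 10⁵ cells/well and left 6 h to attach, then given phenol red-free medium with 1 µg/mL E. coli LPS (strain 055:B5), with or without compound, for 20-24 h. Compounds were serially diluted. Supernatant nitrite read by Griess reagent, absorbance at 540 nm, against a NaNO₂ standard curve. Control got 0.5% (v/v) DMSO. Triplicate wells.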

RAW264.7 [2] = assay: Cytotoxicity in mouse RAW264.7 cells; format: cell-based
RAW264.7 [3] = assay: Antiinflammatory activity in lipopolysaccharide-induced mouse RAW264.7 cells assessed as inhibition of prostaglandin E2 production after 20 to 24 hrs; format: functional, cell-based
Summary of the method: (§1)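 PGE₂ made from endogenous arachidonic acid was measured with a commercial PGE₂ parameter assay kit, following the manufacturer's protocol.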

RAW264.7 [4] = assay: Antiinflammatory activity in lipopolysaccharide-induced mouse RAW264.7 cells assessed as inhibition of nitric oxide production at 8 uM after 24 hrs by Griess method; format: functional, cell-based
Summary of the method: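 RAW264.7 cells seeded at 1 × 10⁵ cells/well and left 6 h to attach, then exposed to compound at 8 µM for 24 h in phenol red-free medium with 1 µg/mL E. coli LPS (strain 055:B5). Supernatant nitrite read by Griess reagent at 540 nm against a NaNO₂ standard curve. Control got 0.5% (v/v) DMSO. Triplicate wells.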

RAW264.7 [5] = assay: Antiinflammatory activity in lipopolysaccharide-induced mouse RAW264.7 cells assessed as inhibition of prostaglandin E2 production at 8 uM after 24 hrs; format: functional, cell-based; summary of the method: as §1

SMILES	IC50 (RAW264.7 [1])	IC50 (RAW264.7 [2])	IC50 (RAW264.7 [3])	inhibition (RAW264.7 [4])	inhibition (RAW264.7 [5])
C=CC(O)C#CC#C[C@@H](O)/C=C\CCCCCCC (mixture of isomers)	1280 nM	3770 nM	1540 nM		
CCCCCCC/C=C\[C@H](O)C#CC#C[C@@H](O)CC [OPLOPANDIOL]	2720 nM	> 40000 nM	2990 nM	Active	Active
CCCCCCC[C@@H]1O[C@@H]1[C@H](O)C#CC#C[C@@H](O)CC [OPLOXYNE A]	1980 nM	> 40000 nM	3080 nM	Active	Active
CCCCCCC[C@@H](OC)[C@H](O)[C@H](O)C#CC#C[C@@H](O)CC [OPLOXYNE B]	> 40000 nM	> 40000 nM	> 40000 nM		
